TAAR1 ag: agonists of human TAAR1. activation, % at 3 µM. 0.99% of 360,000 active. CHO RD-HGA16 TAAR1, Fluo-8 calcium fluorescence; vehicle wells 0%, saturating PEA agonist 100%;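 active = activation above the mean activation of all test compounds in the run plus 3 SD, cut at about 38% in these data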
Target sequence (Q96RJ0 whole entry, looked up): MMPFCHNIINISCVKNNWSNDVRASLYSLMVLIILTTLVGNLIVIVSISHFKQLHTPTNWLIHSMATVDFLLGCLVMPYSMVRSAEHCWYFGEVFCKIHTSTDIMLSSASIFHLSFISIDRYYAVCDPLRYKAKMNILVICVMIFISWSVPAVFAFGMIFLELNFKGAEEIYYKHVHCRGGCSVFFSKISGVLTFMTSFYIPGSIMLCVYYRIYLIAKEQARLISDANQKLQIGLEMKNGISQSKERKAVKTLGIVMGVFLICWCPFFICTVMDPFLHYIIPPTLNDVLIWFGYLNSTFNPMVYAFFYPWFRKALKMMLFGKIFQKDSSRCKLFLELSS
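Test system: RD-HGA16 (CHO) cells co-expressing Gα16 and hTAAR1; dosing: one-point dosing at 3 µM (nominal); timing: 17-24 h seeding, 75 min 37 °C dye, 30 min RT; signal: kinetic Fluo-8 calcium fluorescence; read-out basis: % activation relative to PEA EC100 response; controls: DMSO and PEA EC100; replicates: n 1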
GPR7 antag: antagonists of human GPR7 (neuropeptides B/W receptor 1); 1.1% of 290,000 active; GPR7-expressing cells, fluorescence antagonist assay; inhibition, % at 4.4 µM; in the data active = inhibition above about 16%, passing the limit was not always enough;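 also: cells stimulated with the agonist NPW; 0% = agonist with vehicle and 100% = vehicle without agonist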
TAAR1 antagonist: antagonists of human TAAR1; inhibition, % at 3 µM; Q96RJ0; CHO RD-HGA16 TAAR1, Fluo-8 calcium fluorescence, antagonist; 1.5% of 360,000 active;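 active = inhibition above a per-plate cutoff, the mean inhibition of test compounds on that plate plus 3 SD, cut at about 49% in these data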;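 also: 0% = DMSO plus EC80 beta-PEA response and 100% = DMSO alone without agonist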
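Test system – hTAAR1-expressing CHO RD-HGA16 cells, Gα16-coupled · Also added – β-PEA at EC80 concentration, post-compound challenge · Compound – 3 µM, single point · Incubation – dye loading 75 min at 37 °C, then 30 min room temperature · Measured by – Fluo-8 intracellular calcium dye fluorescence, real-time kinetic reads · Benchmarks – vehicle and agonist controls · Replicates – singlicate, one well per test compound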
OX1R antag-1: blocks the human orexin 1 receptor | 1.8% of 330,000 active | inhibition, % at 6.6 µM | O43613 | AID 485270 | OX1R-expressing cells, FRET antagonist read-out; in the data active = inhibition mostly above about 38%, no sharp cut-off; inactive = mostly below about 40%;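 also: 0% = agonist challenge alone and 100% = reference antagonist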
OX1R antag-2: blocks the human orexin 1 receptor; inhibition, % at 5 µM; CHO/OX1R cells, Fluo-8 calcium fluorescence, orexin A; O43613; 0.43% of 330,000 active;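 active = inhibition above its plate's threshold, mean inhibition of all tested compounds on the plate plus 3 SD, cut at about 37% in these data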;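 also: 0% = orexin A challenge wells and 100% = SB-334867-A antagonist wells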
CHO parental Ca: counter-screen: ATP calcium response change in parental CHO cells; inhibition, % at 5.6 µM; parental CHO-K1, ATP-induced calcium, Fluo-8 fluorescence; 0.63% of 330,000 active;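 active = inhibition above that plate's mean sample inhibition plus 3 SD, cut at about 26% in these data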;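 also: 0% = ATP-challenged DMSO wells and 100% = DMSO wells without ATP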
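Material: Parental CHO cells | Reagent: ATP | Compound dosing: Single nominal dose of 5.6 µM per compound | Detection: Intracellular calcium via Fluo-8 no-wash fluorescent dye | Read-out: % inhibition of ATP-induced calcium mobilization | Benchmarks: Low control ATP plus DMSO, high control DMSO only | Replicates: Singlicate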
TAAR1 nonsel count: nonselective antagonism, TAAR1 counter-screen; shares compounds with TAAR1 antagonist; counterscreen cell line, calcium fluorescence, antagonist mode; inhibition, % at 3 µM; 77% of 2,400 active; AID 651780; in the data active = inhibition above about 22%;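 also: CHO-Ga16 host cells stimulated with ATP at an EC80 level; 0% = agonist EC80 plus vehicle and 100% = vehicle without agonist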
TAAR1 antag conf: confirmation of human TAAR1 antagonists. AID 651785. inhibition, % at 3 µM. 40% of 2,400 active. shares compounds with TAAR1 antagonist. TAAR1-expressing cells, fluorescence antagonist read-out; in the data active = inhibition above about 49%;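 also: CHO-Ga16 host cells challenged with agonist PEA near its EC80; 0% = agonist at EC80 plus vehicle and 100% = vehicle with no agonist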
Ga16 nonsel ag: nonselective Ga16 agonist in TAAR1 antagonist counter-screen; shares compounds with TAAR1 antagonist; activation, % at 3 µM; Ga16-expressing cells, calcium fluorescence, agonist counterscreen; 18% of 2,400 active; in the data active = activation above about 12%;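 also: 0% = vehicle wells and 100% = saturating stimulus response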
TAAR1 ag counter: TAAR1 agonism, antagonist counter-screen; hTAAR1 cell line, fluorescence activation, agonist mode; activation, % at 3 µM; 2% of 2,400 active; shares compounds with TAAR1 antagonist; in the data active = activation above about 37%;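 also: CHO cells stably expressing TAAR1 with calcium dye readout; 0% = DMSO vehicle and 100% = full agonist response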
An asterisk follows results filed as active. Most compounds without a hit are left out; they make up all but 4.6% or so of the library.

For COc1ccc([C@H]2CC(=O)C=C(c3cccc4c3Oc3ccccc3S4)C2)cc1 the results were TAAR1 ag 2.9, TAAR1 antagonist 13.4, OX1R antag-1 8.1, OX1R antag-2 -5.8 and CHO parental Ca -16.9.
Screening CCCCOc1ccc(CNn2c(C)nc3ccccc3c2=O)cc1 returned TAAR1 ag 10.2, GPR7 antag -6.1, TAAR1 antagonist 59.0*, OX1R antag-1 5.0, OX1R antag-2 -3.3, CHO parental Ca -31.7, TAAR1 nonsel count 29.0*, TAAR1 antag conf 43.5, Ga16 nonsel ag 2.5 and TAAR1 ag counter 1.8.
`CCOC(=O)c1cc2c(=O)n3ccccc3nc2n(Cc2ccco2)c1=NC(=O)c1ccc(OC)cc1` gave TAAR1 ag 0.3, GPR7 antag 0.5, TAAR1 antagonist -73.7, OX1R antag-1 13.3, OX1R antag-2 -16.4 and CHO parental Ca -7.7.
`CC(=O)Nc1ccccc1OCC(=O)NCCc1ccc(Cl)cc1Cl` gave TAAR1 ag 7.1, GPR7 antag -11.5, TAAR1 antagonist -2.6, OX1R antag-1 13.4, OX1R antag-2 -13.8 and CHO parental Ca -7.9.
CC1CCN(C(=O)c2ccc(N(C)S(C)(=O)=O)cc2)CC1 was read as TAAR1 ag 5.5, GPR7 antag 4.8, TAAR1 antagonist 107.5*, OX1R antag-1 22.9, OX1R antag-2 -11.0, CHO parental Ca -12.6, TAAR1 nonsel count -2.6, TAAR1 antag conf -4.4, Ga16 nonsel ag 2.5 and TAAR1 ag counter 5.5.
Screening Cc1c(Cl)cnc(NC(=O)COC(=O)[C@@H](NC(=O)c2ccco2)C(C)C)c1Cl returned TAAR1 ag -2.8, TAAR1 antagonist 9.9, OX1R antag-1 8.7, OX1R antag-2 -35.2 and CHO parental Ca -27.2.
`CCC(C)Sc1ccc(-c2nc3ccc(C)cn3c2NCc2ccccc2)cc1` (stereo not given) gave TAAR1 ag 6.2, TAAR1 antagonist 71.9*, OX1R antag-1 10.5, OX1R antag-2 73.4, CHO parental Ca 62.6, TAAR1 nonsel count 39.1*, TAAR1 antag conf 56.9*, Ga16 nonsel ag 4.9 and TAAR1 ag counter 8.2.
Screening COc1ccc(CNn2c(C)nc3ccccc3c2=O)cc1 returned TAAR1 ag 5.5, GPR7 antag -2.9, TAAR1 antagonist 27.5, OX1R antag-1 17.6, OX1R antag-2 6.5 and CHO parental Ca -18.8.
Screening CN1CCN(C(=O)c2ccc(Cl)c(S(=O)(=O)N3CCCCC3)c2)CC1 returned TAAR1 ag 13.8, GPR7 antag -11.0, TAAR1 antagonist 6.4, OX1R antag-1 -4.0, OX1R antag-2 -36.5 and CHO parental Ca -9.0.
COc1ccc(-c2c(C#N)c(SCc3c(C)noc3C)nc3c2C(=O)CC(C)(C)C3)cc1 was read as TAAR1 ag 2.2, GPR7 antag 0.8, TAAR1 antagonist -8.3, OX1R antag-1 1.0, OX1R antag-2 -8.3 and CHO parental Ca -8.7.
For CCc1ccc(C2CC(=O)N3CN(c4ccccc4)CSC3=C2C#N)cc1 (stereo not given) the results were TAAR1 ag 4.3, GPR7 antag 4.3, TAAR1 antagonist 2.1, OX1R antag-1 3.9, OX1R antag-2 -16.9 and CHO parental Ca -12.2.
`COCC(C)n1c(SCC(=O)Nc2cccnc2Cl)nc2ccccc2c1=O` (stereo not given) gave TAAR1 ag -2.0 and TAAR1 antagonist -15.3.
Screening Cc1sc2ncnc(N3CCC(C(=O)Nc4cc(Cl)ccc4Cl)CC3)c2c1C returned TAAR1 ag 1.1, TAAR1 antagonist 63.1*, OX1R antag-1 36.0, OX1R antag-2 -33.7, CHO parental Ca -19.3, TAAR1 nonsel count 30.4*, TAAR1 antag conf 41.7, Ga16 nonsel ag 2.9 and TAAR1 ag counter 0.0.

Assay outcomes: PubChem BioAssay, The Scripps Research Institute Molecular Screening Center
